In ChEMBL document CHEMBL3124917, “Design, synthesis, and biological evaluation of deuterated C-aryl glycoside as a potent and long-acting renal sodium-dependent glucose cotransporter 2 inhibitor for the treatment of type 2 diabetes” (J Med Chem, 2014):

Key:
[1] = test system: Canis familiaris; assay: Antidiabetic activity in Beagle dog assessed as urinary glucose excretion at 0.03 mg/kg, po administered 1 hr prior to glucose challenge measured after 1 to 24 hrs relative to dapagliflozin; type: functional, Canis lupus familiaris, Urine
Procedure, shortened: (§1)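 Overnight-fasted beagle dogs, n = 3 per group, given 0.03 mg/kg orally by gavage in 10% PEG400; vehicle controls received 10% PEG400. Oral glucose (2 g/kg, 5 mL/kg) given 1 h post-dose. Urine collected in metabolic cages at 0–8 and 8–24 h, glucose read on a biochemistry analyzer. Expressed as % of reference positive control; mean ± SD.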

[2] = test system: Canis familiaris; assay: Antidiabetic activity in Beagle dog assessed as urinary glucose excretion at 0.03 mg/kg, po administered 1 hr prior to glucose challenge measured after 8 to 24 hrs relative to dapagliflozin; type: functional, Canis lupus familiaris, Urine
Procedure, shortened: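 Overnight-fasted beagle dogs, n = 3 per group, given 0.03 mg/kg orally by gavage in 10% PEG400; vehicle controls received 10% PEG400. Oral glucose (2 g/kg, 5 mL/kg) given 1 h post-dose. Expressed as % of reference positive control; mean ± SD.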

[3] = AUC (0 to infinity) in Sprague-Dawley rat at 3 mg/kg, po by LC-MS/MS analysis; type: ADME, organism-based; design: time infinity, dose 3 mg/kg, route oral; settings: plasma
Procedure, shortened: (§2)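 Male Sprague-Dawley rats, n = 4 per group, overnight-fasted. Oral gavage of 3 or 1 mg/kg in 30% PEG400; i.v. arm at 1 mg/kg. Orbital plexus blood taken under ether at 0.083–24 h; plasma deproteinized and assayed by LC-MS/MS. Noncompartmental parameters derived; mean ± SD reported.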

[4] = test system: Rattus norvegicus; assay: Antidiabetic activity in Sprague-Dawley rat assessed as urinary glucose excretion at 1 mg/kg, po administered 1 hr prior to glucose challenge measured after 1 to 24 hrs relative to dapagliflozin; type: functional, Urine
Procedure, shortened: (§3)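 Overnight-fasted Sprague-Dawley rats, n = 3 per group, dosed 1 mg/kg by oral gavage in 30% PEG400; controls received vehicle. Oral glucose (2 g/kg, 10 mL/kg) given 1 h post-dose. Urine collected in metabolic cages at 0–4 and 4–24 h, glucose measured on a biochemistry analyzer. Expressed as % of reference positive control; mean ± SD.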

[5] = test system: Rattus norvegicus; assay: Antidiabetic activity in Sprague-Dawley rat assessed as urinary glucose excretion at 1 mg/kg, po administered 1 hr prior to glucose challenge measured after 4 to 24 hrs relative to dapagliflozin; type: functional, Urine; procedure, shortened: as §3
[6] = test system: Rattus norvegicus; assay: Antidiabetic activity in Sprague-Dawley rat assessed as urinary glucose excretion at 1 mg/kg, po administered 1 hr prior to glucose challenge measured after 1 to 4 hrs relative to dapagliflozin; type: functional, Urine; procedure, shortened: as §3
[7] = test system: Canis familiaris; assay: Antidiabetic activity in Beagle dog assessed as urinary glucose excretion at 0.03 mg/kg, po administered 1 hr prior to glucose challenge measured after 1 to 8 hrs relative to dapagliflozin; type: functional, Canis lupus familiaris, Urine; procedure, shortened: as §1
[8] = test system: Rattus norvegicus; assay: Antidiabetic activity in Sprague-Dawley rat assessed as reduction in blood glucose AUC at 0.1 mg/kg, po administered 1 hr prior to glucose challenge measured after 60 to 120 mins by oral glucose tolerance test relative to control; type: functional; design: scale not given: the % may be the effect or the level left
Procedure, shortened: (§4)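 Overnight-fasted male Sprague-Dawley rats, n = 5 per group, dosed orally at 0.1, 0.3, 1, 3 or 10 mg/kg in 30% PEG400 1 h before oral glucose challenge (20%, 2 g/kg). Blood glucose measured by glucometer from −60 to 120 min.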

[9] = Oral bioavailability in Sprague-Dawley rat at 1 mg/kg by LC-MS/MS analysis; type: ADME, organism-based; settings: in vivo; procedure, shortened: as §2
[10] = test system: Rattus norvegicus; assay: Antidiabetic activity in Sprague-Dawley rat assessed as reduction in blood glucose AUC at 10 mg/kg, po administered 1 hr prior to glucose challenge measured after 60 to 120 mins by oral glucose tolerance test relative to control; type: functional; design: scale not given: the % may be the effect or the level left; procedure, shortened: as §4
[11] = target: T1, Sodium/glucose cotransporter 2 (Homo sapiens, UniProt P31639); assay: Inhibition of full length human SGLT2 assessed as methyl-alpha-D-[U-14C]glucopyranoside uptake after 1.5 hrs by cell-based topcount scintillation counting analysis
T1 sequence (P31639 whole entry): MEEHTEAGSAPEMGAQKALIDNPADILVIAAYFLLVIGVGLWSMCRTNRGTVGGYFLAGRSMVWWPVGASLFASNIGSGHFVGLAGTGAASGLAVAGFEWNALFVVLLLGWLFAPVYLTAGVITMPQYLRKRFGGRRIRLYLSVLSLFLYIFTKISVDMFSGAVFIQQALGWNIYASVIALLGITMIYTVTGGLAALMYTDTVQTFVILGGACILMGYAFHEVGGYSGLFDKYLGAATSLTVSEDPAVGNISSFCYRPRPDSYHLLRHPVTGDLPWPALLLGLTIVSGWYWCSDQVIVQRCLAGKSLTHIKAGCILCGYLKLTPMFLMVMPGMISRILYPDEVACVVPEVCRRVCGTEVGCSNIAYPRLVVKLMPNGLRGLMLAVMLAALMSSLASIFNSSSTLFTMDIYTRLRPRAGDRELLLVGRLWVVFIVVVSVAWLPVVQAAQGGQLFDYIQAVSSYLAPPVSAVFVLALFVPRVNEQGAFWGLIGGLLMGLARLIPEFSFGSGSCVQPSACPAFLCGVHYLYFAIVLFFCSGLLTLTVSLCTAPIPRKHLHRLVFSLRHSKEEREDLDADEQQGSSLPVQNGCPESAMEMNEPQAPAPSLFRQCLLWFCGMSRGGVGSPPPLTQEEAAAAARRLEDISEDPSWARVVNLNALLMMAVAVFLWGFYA

[12] = Clearance in Sprague-Dawley rat at 1 mg/kg, iv by LC-MS/MS analysis; type: ADME, organism-based; design: dose 1 mg/kg, route intravenous; settings: in vivo; procedure, shortened: as §2
[13] = AUC (0 to infinity) in Sprague-Dawley rat at 1 mg/kg, iv by LC-MS/MS analysis; type: ADME, organism-based; design: time infinity, dose 1 mg/kg, route intravenous; settings: plasma; procedure, shortened: as §2
[14] = test system: Rattus norvegicus; assay: Antidiabetic activity in Sprague-Dawley rat assessed as reduction in blood glucose AUC at 3 mg/kg, po administered 1 hr prior to glucose challenge measured after 60 to 120 mins by oral glucose tolerance test relative to control; type: functional; design: scale not given: the % may be the effect or the level left; procedure, shortened: as §4
[15] = target: T2, Sodium/glucose cotransporter 1 (Homo sapiens, UniProt P13866); assay: Inhibition of full length human SGLT1 assessed as methyl-alpha-D-[U-14C]glucopyranoside uptake after 2 hrs by cell-based topcount scintillation counting analysis
T2 sequence (P13866 whole entry): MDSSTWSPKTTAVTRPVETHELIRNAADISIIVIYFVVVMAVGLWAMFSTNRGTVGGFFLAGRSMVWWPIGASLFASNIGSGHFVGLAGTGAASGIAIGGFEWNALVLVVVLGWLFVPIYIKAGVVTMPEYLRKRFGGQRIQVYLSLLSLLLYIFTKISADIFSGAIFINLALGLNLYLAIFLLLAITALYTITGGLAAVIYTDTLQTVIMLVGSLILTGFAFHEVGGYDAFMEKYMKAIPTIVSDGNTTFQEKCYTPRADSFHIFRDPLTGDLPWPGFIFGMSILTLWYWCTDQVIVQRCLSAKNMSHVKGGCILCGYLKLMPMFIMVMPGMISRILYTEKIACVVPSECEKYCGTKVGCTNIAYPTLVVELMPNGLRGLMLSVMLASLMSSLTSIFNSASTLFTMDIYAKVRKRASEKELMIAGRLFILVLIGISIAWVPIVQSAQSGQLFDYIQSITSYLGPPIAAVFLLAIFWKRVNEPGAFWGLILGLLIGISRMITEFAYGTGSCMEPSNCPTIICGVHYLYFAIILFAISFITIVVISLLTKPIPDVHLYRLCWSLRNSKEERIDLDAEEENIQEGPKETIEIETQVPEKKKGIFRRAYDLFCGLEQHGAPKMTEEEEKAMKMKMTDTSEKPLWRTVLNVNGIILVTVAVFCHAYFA

[16] = Cmax in Sprague-Dawley rat at 1 mg/kg, po by LC-MS/MS analysis; type: ADME, organism-based; design: dose 1 mg/kg, route oral; settings: in vivo; procedure, shortened: as §2
[17] = AUC (0 to infinity) in Sprague-Dawley rat at 1 mg/kg, po by LC-MS/MS analysis; type: ADME, organism-based; design: time infinity, dose 1 mg/kg, route oral; settings: plasma; procedure, shortened: as §2
[18] = Half life in Sprague-Dawley rat at 1 mg/kg, iv by LC-MS/MS analysis; type: ADME, organism-based; design: dose 1 mg/kg, route intravenous; settings: in vivo; procedure, shortened: as §2
[19] = Half life in Sprague-Dawley rat at 1 mg/kg, po by LC-MS/MS analysis; type: ADME, organism-based; design: dose 1 mg/kg, route oral; settings: in vivo; procedure, shortened: as §2
[20] = Tmax in Sprague-Dawley rat at 1 mg/kg, po by LC-MS/MS analysis; type: ADME, organism-based; design: dose 1 mg/kg, route oral; settings: in vivo; procedure, shortened: as §2
[21] = test system: Rattus norvegicus; assay: Antidiabetic activity in Sprague-Dawley rat assessed as reduction in blood glucose AUC at 0.3 mg/kg, po administered 1 hr prior to glucose challenge measured after 60 to 120 mins by oral glucose tolerance test relative to control; type: functional; design: scale not given: the % may be the effect or the level left; procedure, shortened: as §4
[22] = Drug metabolism in Sprague-Dawley rat assessed as compound remaining at 50 mg/kg, po after 5 days by HPLC analysis; type: ADME, organism-based; design: dose 50 mg/kg, route oral; settings: in vivo, read-out: Drug metabolism
[23] = test system: Rattus norvegicus; assay: Antidiabetic activity in Sprague-Dawley rat assessed as reduction in blood glucose AUC at 1 mg/kg, po administered 1 hr prior to glucose challenge measured after 60 to 120 mins by oral glucose tolerance test relative to control; type: functional; design: scale not given: the % may be the effect or the level left; procedure, shortened: as §4

Row | SMILES | Activity [1] | Activity [2] | AUC(0-inf) [3] | Activity [4] | Activity [5] | Activity [6] | Activity [7] | bioavailability [9] | clearance [12] | AUC(0-inf) [13] | Cmax [16] | AUC(0-inf) [17] | half-life [18] | half-life [19] | Tmax [20] | remaining at 120 h [22] | further results
1 | [2H]C([2H])(c1ccc(OCC)cc1)c1cc([C@@H]2O[C@H](CO)[C@@H](O)[C@H](O)[C@H]2O)ccc1Cl | 10200 mg | 6830 mg | 16100 ng·h/mL | 2220 mg | 2060 mg | 168 mg | 3400 mg |  |  |  |  |  |  |  |  |  | 
2 | [2H]C([2H])(c1ccc(OC([2H])([2H])C([2H])([2H])[2H])cc1)c1cc([C@@H]2O[C@H](CO)[C@@H](O)[C@H](O)[C@H]2O)ccc1Cl | 15400 mg | 11000 mg | 22400 ng·h/mL | 2080 mg | 1940 mg | 137 mg | 4360 mg |  |  |  |  |  |  |  |  |  | 
3 | [2H]C([2H])([2H])Oc1ccc(Cc2cc([C@@H]3O[C@H](CO)[C@@H](O)[C@H](O)[C@H]3O)ccc2Cl)cc1 | 14700 mg | 11200 mg | 7000 ng·h/mL | 2230 mg | 1980 mg | 251 mg | 3480 mg | 76.3% | 12.7 mL/min/kg | 1330 ng·h/mL | 257 ng/mL | 1020 ng·h/mL | 161 min | 210 min | 1.56 h | 87% | Activity [8]: 18.6%; Activity [10]: 5%; IC50 [11]: 2.5 nM; Activity [14]: 21.6%; IC50 [15]: 900 nM; Activity [21]: 20.7%; Activity [23]: 26.7%
4 | COc1ccc(Cc2cc([C@@H]3O[C@H](CO)[C@@H](O)[C@H](O)[C@H]3O)ccc2Cl)cc1 | 14500 mg | 10900 mg | 5350 ng·h/mL | 1890 mg | 1660 mg | 233 mg | 3620 mg | 77% | 14 mL/min/kg | 1220 ng·h/mL | 165 ng/mL | 943 ng·h/mL | 125 min | 194 min | 1.75 h | 73% | 
5 | CCOc1ccc(Cc2cc([C@@H]3O[C@H](CO)[C@@H](O)[C@H](O)[C@H]3O)ccc2Cl)cc1 [DAPAGLIFLOZIN] |  |  | 11700 ng·h/mL |  |  |  |  |  |  |  |  |  |  |  |  | 43% | 
